Experimental data: ChEMBL document CHEMBL5712901, “DOT1L inhibition blocks multiple myeloma cell proliferation by suppressing IRF4-MYC signaling” (2019)
Active and inactive are the calls of the source.

How the values were obtained:
KMS-12-PE [1] = assay: Upregulation of DOT1L in human KMS-12-PE cells by qRT-PCR analysis; assay type: functional, cell-based
Outline: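 Basal DOT1L transcript in untreated myeloma cell lines measured by qRT-PCR, normalized to ACTB; mean of 3 replicates with SEM.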

RPMI-8226 [2] = assay: Induction of cell cycle arrest in human RPMI-8226 cells assessed as increase in accumulation of cells at G1 phase at 1 uM for 6 days; assay type: functional, cell-based; details: time 6.0 day
Outline: (§1)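 Flow cytometric cell cycle analysis of RPMI-8226 and MM.1S cells treated with 1 μM DOT1L inhibitor or DMSO for 6 days. Sub-G1, G0-G1 and S phase populations scored. Summary is from 3 replications, mean ± SEM.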

RPMI-8226 [3] = assay: Induction of cell cycle arrest in human RPMI-8226 cells assessed as increase in accumulation of cells at G0 phase at 1 uM for 6 days; assay type: functional, cell-based; details: time 6.0 day; outline: as §1
MM1.S [4] = assay: Induction of cell cycle arrest in human MM1.S cells assessed as increase in accumulation of cells at G1 phase at 1 uM for 6 days; assay type: functional, cell-based; details: time 6.0 day; outline: as §1
RPMI-8226 [5] = assay: Induction of apoptosis in human RPMI-8226 cells assessed as viable cells at 1 uM for 6 days by annexin-V based propidium iodide staining based flow cytometric analysis (reference value: 79.67%); assay type: functional; details: RPMI-8226, 144 h, time 6 day, read-out: Activity
MM1.S [6] = assay: Induction of apoptosis in human MM1.S cells assessed as viable cells at 1 uM for 6 days by annexin-V based propidium iodide staining based flow cytometric analysis (reference value: 80.4%); assay type: functional; details: 144 h, time 6 day, read-out: Activity
MM1.S [7] = assay: Induction of apoptosis in human MM1.S cells assessed as late apoptotic cells at 1 uM for 6 days by annexin-V based propidium iodide staining based flow cytometric analysis (reference value: 4.85%); assay type: functional; details: time 6 day
RPMI-8226 [8] = assay: Induction of apoptosis in human RPMI-8226 cells assessed as late apoptotic cells at 1 uM for 6 days by annexin-V based propidium iodide staining based flow cytometric analysis (reference value: 8.89%); assay type: functional; details: time 6 day
RPMI-8226 [9] = assay: Induction of apoptosis in human RPMI-8226 cells assessed as necrotic cells at 1 uM for 6 days by annexin-V based propidium iodide staining based flow cytometric analysis (reference value: 3.92%); assay type: functional; details: time 6 day
RPMI-8226 [10] = assay: Effect on human RPMI-8226 cells assessed as change in Myc mRNA level at 1 uM for 3 days by ChIP-qPCR analysis; assay type: functional, cell-based; details: time 3.0 day
Outline: (§2)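 ChIP-qPCR for H3K79me2 at IRF4-MYC signaling genes after 1 μM inhibitor or DMSO for 3 days. Signal normalized to input DNA. An intergenic region 28 kb upstream of KLF2 served as negative control. Mean of 3 replications ± SEM.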

MM1.S [11] = assay: Effect on human MM1.S cells assessed as change in Myc mRNA level at 1 uM for 3 days by ChIP-qPCR analysis; assay type: functional, cell-based; details: time 3.0 day; outline: as §2
KMS-12-PE [12] = assay: Effect on human KMS-12-PE cells assessed as decrease in IRF4 mRNA level at 1 uM for 6 days by qRT-PCR analysis; assay type: functional, cell-based; details: time 6.0 day
Outline: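 qRT-PCR of MYC and IRF4 after 1 μM DOT1L inhibitor for 6 days. Normalized to ACTB; mean of 3 replications ± SEM.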

KMS-12-PE [13] = assay: Antiproliferative activity against human KMS-12-PE cells assessed as reduction in cell viability measured at 1 uM for 18 days; assay type: functional, cell-based; details: time 18.0 day
U-266 = assay: Antiproliferative activity against human U-266 cells assessed as reduction in cell viability measured at 1 uM for 18 days; assay type: functional, cell-based; details: time 18.0 day
RPMI-8226 [14] = assay: Upregulation of ALPK1 gene in human RPMI-8226 cells at 1 uM for 6 days by; assay type: functional, cell-based; details: time 6.0 day
RPMI-8226 [15] = assay: Upregulation of CCR2 gene in human RPMI-8226 cells at 1 uM for 6 days by; assay type: functional, cell-based; details: time 6.0 day
RPMI-8226 [16] = assay: Upregulation of FCGR2B gene in human RPMI-8226 cells at 1 uM for 6 days by; assay type: functional, cell-based; details: time 6.0 day
Outline: (§3)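 Human myeloma lines RPMI-8226 and MM.1S exposed to 1 μM DOT1L inhibitor, or DMSO, for 6 days. Whole-genome expression profiled on gene expression microarray.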

RPMI-8226 [17] = assay: Upregulation of FZD1 gene in human RPMI-8226 cells at 1 uM for 6 days by; assay type: functional, cell-based; details: time 6.0 day; outline: as §3
RPMI-8226 [18] = assay: Upregulation of GPD2 gene in human RPMI-8226 cells at 1 uM for 6 days by; assay type: functional, cell-based; details: time 6.0 day; outline: as §3
RPMI-8226 [19] = assay: Upregulation of MYO1F gene in human RPMI-8226 cells at 1 uM for 6 days by; assay type: functional, cell-based; details: time 6.0 day
RPMI-8226 [20] = assay: Upregulation of NREP gene in human RPMI-8226 cells at 1 uM for 6 days by; assay type: functional, cell-based; details: time 6.0 day
RPMI-8226 [21] = assay: Upregulation of PTGER4 gene in human RPMI-8226 cells at 1 uM for 6 days by; assay type: functional, cell-based; details: time 6.0 day
RPMI-8226 [22] = assay: Upregulation of PYCARD gene in human RPMI-8226 cells at 1 uM for 6 days by; assay type: functional, cell-based; details: time 6.0 day
RPMI-8226 [23] = assay: Upregulation of SLC9A9 gene in human RPMI-8226 cells at 1 uM for 6 days by; assay type: functional, cell-based; details: time 6.0 day
MM1.S [24] = assay: Upregulation of ACOT11 gene in human MM1.S cells at 1 uM for 6 days by; assay type: functional, cell-based; details: time 6.0 day
MM1.S [25] = assay: Upregulation of BCL6 gene in human MM1.S cells at 1 uM for 6 days by; assay type: functional, cell-based; details: time 6.0 day
MM1.S [26] = assay: Upregulation of CARD6 gene in human MM1.S cells at 1 uM for 6 days by; assay type: functional, cell-based; details: time 6.0 day
MM1.S [27] = assay: Upregulation of CTSH gene in human MM1.S cells at 1 uM for 6 days by; assay type: functional, cell-based; details: time 6.0 day; outline: as §3
MM1.S [28] = assay: Upregulation of HLA-DMA gene in human MM1.S cells at 1 uM for 6 days by; assay type: functional, cell-based; details: time 6.0 day; outline: as §3
MM1.S [29] = assay: Upregulation of ID2 gene in human MM1.S cells at 1 uM for 6 days by; assay type: functional, cell-based; details: time 6.0 day
MM1.S [30] = assay: Upregulation of NTNG1 gene in human MM1.S cells at 1 uM for 6 days by; assay type: functional, cell-based; details: time 6.0 day
MM1.S [31] = assay: Upregulation of RGS1 gene in human MM1.S cells at 1 uM for 6 days by; assay type: functional, cell-based; details: time 6.0 day
MM1.S [32] = assay: Upregulation of S100A10 gene in human MM1.S cells at 1 uM for 6 days by; assay type: functional, cell-based; details: time 6.0 day
MM1.S [33] = assay: Upregulation of SOAT2 gene in human MM1.S cells at 1 uM for 6 days by; assay type: functional, cell-based; details: time 6.0 day
MM1.S [34] = assay: Upregulation of ZG16B gene in human MM1.S cells at 1 uM for 6 days by; assay type: functional, cell-based; details: time 6.0 day
MM1.S [35] = assay: Upregulation of IFN in human MM1.S cells assessed as increase in IFITM1 gene at 1 uM for 6 days by qRT-PCR analysis; details: time 6.0 day
RPMI-8226 [36] = assay: Upregulation of IFN in human RPMI-8226 cells assessed as increase in IFIT1 gene at 1 uM for 6 days by qRT-PCR analysis; details: time 6.0 day
MM1.S [37] = assay: Induction of apoptosis in human MM1.S cells assessed as early apoptotic cells at 1 uM for 6 days by annexin-V based propidium iodide staining based flow cytometric analysis (reference value: 7.39%); assay type: functional; details: time 6 day
MM1.S [38] = assay: Effect on human MM1.S cells assessed as change in KLF2 mRNA level at 1 uM for 3 days by ChIP-qPCR analysis; assay type: functional, cell-based; details: time 3.0 day; outline: as §2

CC(C)N(CCCNC(=O)Nc1ccc(C(C)(C)C)cc1)C[C@H]1O[C@@H](n2cc(Br)c3c(N)ncnc32)[C@H](O)[C@@H]1O
66.9%: viability at 1 µM (RPMI-8226 [5])
20.2%: Activity (RPMI-8226 [8])
67.9%: viability at 1 µM (MM1.S [6])
active: Activity (KMS-12-PE [1]) | Activity (RPMI-8226 [2]) | Activity (RPMI-8226 [3]) | Activity (MM1.S [4]) | Activity (RPMI-8226 [10]) | Activity (MM1.S [11]) | Activity (KMS-12-PE [12]) | Activity (KMS-12-PE [13]) | Activity (U-266) | Activity (RPMI-8226 [14]) | Activity (RPMI-8226 [15]) | Activity (RPMI-8226 [16]) | Activity (RPMI-8226 [17]) | Activity (RPMI-8226 [18]) | Activity (RPMI-8226 [19]) | Activity (RPMI-8226 [20]) | Activity (RPMI-8226 [21]) | Activity (RPMI-8226 [22]) | Activity (RPMI-8226 [23]) | Activity (MM1.S [24]) | Activity (MM1.S [25]) | Activity (MM1.S [26]) | Activity (MM1.S [27]) | Activity (MM1.S [28]) | Activity (MM1.S [29]) | Activity (MM1.S [30]) | Activity (MM1.S [31]) | Activity (MM1.S [32]) | Activity (MM1.S [33]) | Activity (MM1.S [34]) | Activity (MM1.S [35]) | Activity (RPMI-8226 [36])
11.7%: Activity (MM1.S [7])
4.83%: Activity (RPMI-8226 [9])

CC(C)N(C[C@H]1O[C@@H](n2cnc3c(N)ncnc32)[C@H](O)[C@@H]1O)[C@H]1C[C@@H](CCc2nc3cc(C(C)(C)C)ccc3[nH]2)C1 [PINOMETOSTAT]
11.4%: Activity (MM1.S [7])
67.5%: viability at 1 µM (MM1.S [6])
50.2%: viability at 1 µM (RPMI-8226 [5])
3.98%: Activity (RPMI-8226 [9])
16.9%: Activity (MM1.S [37])
17.5%: Activity (RPMI-8226 [8])
active: Activity (RPMI-8226 [2]) | Activity (RPMI-8226 [3]) | Activity (MM1.S [4]) | Activity (RPMI-8226 [10]) | Activity (MM1.S [11]) | Activity (MM1.S [38]) | Activity (KMS-12-PE [12]) | Activity (KMS-12-PE [13]) | Activity (U-266) | Activity (MM1.S [35]) | Activity (RPMI-8226 [36])
